Published values gathered from unrelated publications.
Lines come from different studies, so protocols differ.
CDK9: Cyclin-dependent kinase 9 (CDK9, Homo sapiens, UniProt P50750)

C[C@H]1CC[C@H](n2c3cnccc3c3cnc(Nc4ccc5c(n4)CCN(C(=O)CO)C5)nc32)CC1  remaining signal (CDK9; cell-free assay; 1 µM): 60%
C[C@]1(O)CCCN(c2nc(Nc3ccc(S(=O)(=O)N[C@H]4CC[C@H](CN5CCN(c6ccc(C7CCC(=O)NC7=O)cc6F)CC5)CC4)cc3Cl)ncc2C(F)(F)F)C1 (stereo partly drawn)  remaining binding (CDK9; binding, competition with immobilised ligand; 1 µM): 100%
CC(C)S(=O)(=O)c1ccc2nccc(Nc3ccc4sc(C5CCCC5)nc4c3)c2c1  activity vs control (Cyclin-dependent kinase 9, with cyclin T1 (CDK9, Homo sapiens, UniProt P50750); enzyme activity, inhibitor; 1 µM): 98%
CN1CCN(C(=O)c2ccc(NC(=O)Nc3ccc(N(C)c4ccnc(Nc5ccc(CS(C)(=O)=O)cc5)n4)cc3)cc2)CC1  remaining binding (CDK9; binding; 1 µM): 69%
CO[C@@H]1[C@H](N(C)C(=O)c2ccccc2)C[C@H]2O[C@]1(C)n1c3ccccc3c3c4c(c5c6ccccc6n2c5c31)C(=O)NC4  inhibition (CDK9; enzyme activity, inhibitor; 1 µM): 3%
C[C@]1(O)CCCN(c2nc(Nc3ccc(S(=O)(=O)N[C@H]4CC[C@H](CN5CCN(c6ccc(C7CCC(=O)NC7=O)cc6F)CC5)CC4)cc3F)ncc2C(F)(F)F)C1 (stereo partly drawn)  remaining binding (CDK9; binding, competition with immobilised ligand; 1 µM): 95%
CC(C)(C)c1cnc(CSc2cnc(NC(=O)C3CCN(C(=O)CCCCCCCN4Cc5cc6c(cc5C4)C(=O)N(C4CCC(=O)NC4=O)C6=O)CC3)s2)o1 (stereo not drawn)  inhibition (CDK9; protein level, degrader, western blot; TC-71; 25 nM): 94.4%
CC#CC(=O)N1CCC[C@H]1c1nc(-c2ccc(C(=O)Nc3ccccn3)cc2)c2c(N)nccn12  inhibition (CDK9; enzyme activity, inhibitor; 1 µM): 0%
CC(C)(C)c1cnc(CSc2cnc(NC(=O)C3CCN(C(=O)CCCCN4Cc5cc6c(cc5C4)C(=O)N(C4CCC(=O)NC4=O)C6=O)CC3)s2)o1 (stereo not drawn)  inhibition (CDK9; protein level, degrader, western blot; TC-71; 25 nM): 80.1%
N#Cc1ccc(NC(=O)Nc2ccccc2)cc1  remaining binding (CDK9; cell-free assay, competition with immobilised ligand; 25 µM): 100%
CCCCC(=O)Nc1ccc(-c2ccc3ncn(CCC)c(=O)c3c2)cn1  remaining binding (CDK9; binding, competition with immobilised ligand; 0.5 µM): 92%
CC(C)(C)c1cnc(CSc2cnc(NC(=O)C3CCN(CC(=O)NCCOCCOCCOCCNc4cccc5c4C(=O)N(C4CCC(=O)NC4=O)C5=O)CC3)s2)o1 (stereo not drawn)  inhibition (CDK9; protein level, degrader, western blot; TC-71; 25 nM): 36.8%
